# Screens (PubChem BioAssay)
# Calb biofilm kill: clotrimazole potentiators killing C. albicans biofilm, primary screen, 4-compound mixtures; inhibition, % at 7.6 µM; AID 1242, 2008; C. albicans biofilm persisters + clotrimazole, fluorescence viability; primary screen in compound mixtures of four per well; 120,000 compounds, 0.02% hits;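 active means inhibition above 30.3% in the primary screen of four-compound pools, then above 30% when the compound was retested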;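 further: compounds exposed to preformed 24 h biofilms for 48 h; 0% = untreated biofilm control and 100% = clotrimazole plus chlorhexidine kill blank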
#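 Assay system: C. albicans biofilms / Medium: RPMI/MOPS medium, pH 7.0 / Schedule: biofilm formation 24 h, compound exposure 48 h, 37 °C / Measured by: Alamar Blue fluorescence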
# S1P3 antag: S1P3 receptor antagonists, primary screen, cell-based | Sphingosine 1-phosphate receptor 3 (Homo sapiens), Q99500 | CHO S1P3 NFAT-BLA reporter, FRET fluorescence, antagonist mode | inhibition, % at 4.98 µM | 170,000 compounds, 0.27% hits | AID 485, 2006;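 active means inhibition above the plate cutoff, the mean inhibition of test wells on that plate plus 3 SD, cut at about 28% in these data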;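 further: cells challenged with S1P at its EC80 of 0.8 µM; blue over green emission ratio from cleaved BLA substrate after 4 h stimulation; 0% = S1P-stimulated wells and 100% = unstimulated DMSO-only wells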
# S1P4 agonist: S1P4 receptor agonists, primary screen, cell-based; activation, % at 4.98 µM; Sphingosine 1-phosphate receptor 4 (Homo sapiens), O95977; S1P4-expressing cell line, agonist reporter assay; 220,000 compounds, 0.35% hits; in the data active means activation above about 11%;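 further: 0% = DMSO vehicle and 100% = reference agonist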
# S1P4 antagonist: S1P4 receptor antagonists, primary screen, cell-based | inhibition, % at 4.98 µM | S1P4-expressing cells, antagonist mode, reporter read-out | AID 1510, 2009 | 220,000 compounds, 0.26% hits | Sphingosine 1-phosphate receptor 4 (Homo sapiens), O95977; in the data active means inhibition above about 29%;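 further: 0% = wells stimulated with agonist and 100% = vehicle wells without agonist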
# TbHK1 inh: Trypanosoma brucei hexokinase 1 inhibitors, primary screen, biochemical, G6PDH-coupled NADH absorbance, MLSCN library. 220,000 compounds, 0.11% hits. recombinant TbHK1, G6PDH-coupled NADH A340. inhibition, % at 10 µM. hexokinase 1 [Trypanosoma brucei];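 active means inhibition of 50% or more in the single-dose primary screen; inactive means inhibition below 50%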
# Dynein transport: inhibitors of GR-EGFP nuclear translocation, primary screen, dynein cargo transport inhibitor project, imaging, high-content, 3617.4 mouse cells. test concentration mostly 20 µM; stimulated with dexamethasone, 1 µM; active compounds read low. z-score, hits read low. 220,000 compounds, 0.47% hits;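 active means plate z-score of nuclear minus cytoplasmic receptor signal below a set negative limit, without overly bright fluorescence or cell loss, cut at about -3.5 in these data, passing the limit was not always enough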;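 further: z-score of nuclear minus cytoplasmic ring GR-EGFP intensity difference per well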
#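 Buffer or medium: tet-free, stripped-serum medium; reagent: dexamethasone at 1.0 µM final, 30 min; incubation: 48 h induction, 1 h compound, 30 min dex at 37 °C; measured by: formaldehyde fixation, Hoechst nuclear stain, 10x automated fluorescence imaging; read-out: nuclear-to-cytoplasmic GR-EGFP distribution per well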
# S1P4 agonist cf: S1P4 receptor agonists, retest, confirmation, cell-based, high throughput. S1P4 agonist cell-based reporter assay. activation, % at 4.98 µM. shares compounds with S1P4 agonist. 740 compounds, 7% hits; in the data active means activation above about 12%;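 further: 0% = vehicle and 100% = full reference agonist response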
# S1P1 agonist: S1P1 receptor agonists, human, counter-screen for S1P4 agonist project, cell-based | shares compounds with S1P4 agonist | S1P1 agonist cell-based assay, activation | activation, % at 4.98 µM | 740 compounds, 4% hits; in the data active means activation above about 21%;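 further: 0% = vehicle wells and 100% = reference agonist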
# Target sequence (P21453 whole entry, looked up): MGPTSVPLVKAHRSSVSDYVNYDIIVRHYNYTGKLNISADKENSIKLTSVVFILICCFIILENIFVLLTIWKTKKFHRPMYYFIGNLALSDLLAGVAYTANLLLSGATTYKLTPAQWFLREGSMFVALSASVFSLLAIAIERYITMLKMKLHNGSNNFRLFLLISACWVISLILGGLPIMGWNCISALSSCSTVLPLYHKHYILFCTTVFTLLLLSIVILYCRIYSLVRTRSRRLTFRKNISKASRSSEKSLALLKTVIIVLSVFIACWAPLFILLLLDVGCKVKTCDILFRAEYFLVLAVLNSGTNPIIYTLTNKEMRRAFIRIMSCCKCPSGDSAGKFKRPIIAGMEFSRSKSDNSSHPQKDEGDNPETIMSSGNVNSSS
# An asterisk follows results filed as active; . = not tested or not shown. Rows were chosen to be rich in hits. Some 1.3% of all compounds tested hit in one or more screens of this group.
SMILES,Calb biofilm kill,S1P3 antag,S1P4 agonist,S1P4 antagonist,TbHK1 inh,Dynein transport,S1P4 agonist cf,S1P1 agonist
COc1ccc(/C=N/NC(=O)CN2CCCc3ccccc32)c(OC)c1,18,2,2,-17,-16,-0.46,.,.
Cn1c(SCc2ccc(C#N)cc2)nnc1-c1ccccc1,.,4,-1,-36,4,0.5,.,.
NC(=O)c1cc2ccc(O)cc2oc1=Nc1ccccc1,.,-25,33*,-47,-4,0.49,1,6
CCC(NC(=O)c1cccc(Cn2cc([N+](=O)[O-])cn2)c1)c1ccc(C(C)C)cc1 (stereo not given),.,.,-1,-9,7,-0.67,.,.
COc1ccc(NC(=O)c2cc(-c3ccccc3)nc3c2c(C)nn3-c2ccccc2)c(OC)c1,14,-15,24*,-8,6,0.095,-2,1
Cc1nn(CC2CC2)c(=O)n1-c1ccccc1,11,6,1,-4,-2,0.62,.,.
Cc1cccc(/C=N/NC(=O)c2cc3c(s2)-c2ccccc2CC3)c1,.,.,-1,1,-5,0.47,.,.
CCn1c2ccccc2c2nnc(SCC(=O)NC(C(=O)OC)C(C)C)nc21 (stereo not given),.,-4,.,.,.,.,.,.
CCCC(=O)Nc1ccc(-c2ccc(NC(=O)CCC)cc2)cc1,9,-1,2,-14,-12,0.41,.,.
COC(=O)CSC1=C(C#N)C(=O)NC(c2ccccc2)S1 (stereo not given),.,.,1,6,-51,-0.9,.,.
Cn1c(CNC(=O)OC(C)(C)C)nnc1SCc1c(Cl)cccc1Cl,2,6,56*,-5,-1,-0.23,-2,-11
Cc1cc(N2CCCC2)nc2ccc(NC(=S)NCCCN3CCC(C)CC3)cc12,16,3,4,-17,-9,-0.46,.,.
CCCCNC(=O)C1CC(c2c(Cl)cccc2Cl)=NO1 (stereo not given),.,.,13*,-19,5,-0.56,-2,-1
COc1cccc(NC(=S)NN=C2CCCCCC2)c1,13,-10,-1,-12,13,0.13,.,.
CCOC(=O)c1c(C)n(C)c2ccc(OC(=O)c3ccco3)cc12,.,.,-1,-4,2,-0.06,.,.
CCC(=C(c1ccc(OC)cc1)c1ccc(OC)cc1)c1cn(CC(O)CN2CCN(C)CC2)c2ccccc12 (stereo not given),.,.,-5,16,-18,0.78,.,.
Cc1cccc(NC(=S)N2CCN(S(=O)(=O)c3cccc(F)c3)CC2)c1,15,-6,20*,4,0,-1.1,-2,8
CCOCCCNS(=O)(=O)c1ccc(NC(=O)N2c3ccccc3Sc3ccccc32)cc1,.,.,34*,0,-7,-0.32,-3,-9
N#CC1=C(N)Oc2cc(N)ccc2C1C1CCCCC1 (stereo not given),.,32,14*,4,1,0.076,-1,-3
CC(=O)Nc1nc2ccccc2n1Cc1ccccc1Cl,22,20,0,27,-7,0.84,.,.
CCOC(=O)c1sc(-c2ccccc2)cc1NC(=O)Nc1ccccc1,8,-11,25*,-1,-9,0.62,-2,-5
COC(=O)N/N=C(\CCC(=O)O)c1cccs1,10,4,27*,-15,-10,0.97,-2,-6
Nc1c(C(=O)Nc2nccs2)sc2nc(-c3cccs3)cc(C(F)(F)F)c12,.,.,-3,16,-10,-1.3,.,.
O=C(CSc1nc2ccccc2c(=O)n1-c1ccccc1)N/N=C/C=C/c1ccccc1[N+](=O)[O-],11,-11,1,2,-2,1.3,.,.
c1ccc(CC2CCCNC2)cc1 (stereo not given),-4,-5,49*,-4,-1,-0.14,1,9
SMILES,Calb biofilm kill,S1P3 antag,S1P4 agonist,S1P4 antagonist,TbHK1 inh,Dynein transport,S1P4 agonist cf,S1P1 agonist
CCN(CC)C(=O)C1CCCN(Cc2ccccc2)C1 (stereo not given),.,.,22*,5,3,-0.54,-2,0
CCN=c1scc(C)n1/N=C/c1ccsc1,.,18,165*,-5,-35,2.9,-1,9
CCCN1CCN(C(=O)Cn2c(=O)oc3cc(S(=O)(=O)NCc4ccccc4)ccc32)CC1,.,-26,-1,10,-3,-1.3,.,.
COc1ccc(C(=O)Cn2c(Cl)nc3c2c(=O)n(C)c(=O)n3C)cc1,14,-6,2,-15,-3,-0.2,.,.
COc1ccc(N2CCN(c3cc(C)c4ccc(O)cc4n3)CC2)cc1,.,-21,0,-10,-3,-0.48,.,.
O=C(N/N=C/c1cn(-c2cccs2)nc1-c1ccccc1)c1ccccc1Br,23,9,11*,1,-19,-0.28,-2,1
CCn1c(C)c(C(C)=O)c(N2CCCC2)nc1=S,.,9,17*,-4,4,0.0065,-2,-2
O=C(NCC1CCCO1)C(Cc1ccccc1)N1C(=O)C2C3C=CC(C4CC34)C2C1=O (stereo not given),10,-4,1,-3,-3,-0.27,.,.
CCN(CC)CCCC(C)NC(=O)c1cccc(S(=O)(=O)N2CCc3ccccc32)c1 (stereo not given),8,-20,-1,9,8,-1.5,.,.
CNS(=O)(=O)c1ccc(NC(=O)c2ccccn2)cc1,12,-7,70*,9,35,-0.6,-1,-3
CCOC(=O)Cc1nnc2c(Nc3ccccc3F)nc3nonc3n12,.,9,38*,-21,-7,0.4,-1,4
Cc1ccsc1/C=N\NC(=O)Cn1nnc2ccccc21,21,6,28*,-9,-20,-0.12,-2,-6
CCOc1ccc(/C=C/C(=O)Nc2cccc(C(C)=O)c2)cc1,-10,-24,-1,-14,-3,1.5,.,.
O=C(CNC(=O)c1ccccc1)OCc1cccc([N+](=O)[O-])c1,21,-9,0,-24,30,-0.35,.,.
Cc1cc(=O)oc2c(CN3CC(C)OC(C)C3)c(O)c(Cl)cc12 (stereo not given),13,1,2,-3,-15,-1.2,.,.
Cc1oc(-c2cc(F)ccc2F)nc1CN1CCN(C)C(=O)[C@@H]1C,1,-5,15*,-8,-5,0.44,-1,-7
CCN(CC(=O)Nc1cc(Cl)ccc1OC)CC(=O)NC1CCS(=O)(=O)C1 (stereo not given),19,-4,2,-7,-11,0.34,.,.
